Bioassay records (PubChem BioAssay)
ATG4B inhibitor: blocks human ATG4B protease cleavage of LC3 substrate | Q9Y4P1 | 0.51% of 340,000 active | inhibition, % at 8.33 µM | AID 504462 | ATG4B cleavage of LC3-PLA2, NBD-HPC fluorescence, 1 h; in the data active = inhibition above about 40%
Target sequence (Q9Y4P1 whole entry, looked up): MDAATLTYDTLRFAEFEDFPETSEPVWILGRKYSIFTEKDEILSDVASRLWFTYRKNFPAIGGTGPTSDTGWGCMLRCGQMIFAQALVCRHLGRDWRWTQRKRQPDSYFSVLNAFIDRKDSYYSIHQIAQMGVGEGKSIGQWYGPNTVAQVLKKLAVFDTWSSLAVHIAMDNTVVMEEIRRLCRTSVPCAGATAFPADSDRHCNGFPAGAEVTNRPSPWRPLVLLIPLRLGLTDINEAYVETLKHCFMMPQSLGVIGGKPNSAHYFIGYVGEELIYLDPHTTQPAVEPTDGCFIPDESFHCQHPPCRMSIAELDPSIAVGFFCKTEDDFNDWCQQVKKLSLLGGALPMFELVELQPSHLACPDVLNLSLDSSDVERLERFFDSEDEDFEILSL
Diaphorase inh: counter-screen for diaphorase-based assays: diaphorase inhibitors and chemical oxidizers; AID 1217; 0.69% of 190,000 active; inhibition, % at 20 µM; diaphorase resazurin-to-resorufin fluorescence, NADH, 16 min; bacterial (C. kluyveri) enzyme, not human;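 active = primary screen inhibition at 20 µM above a set limit, cut at about 50% in these data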;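 also: plate controls were DMSO with full reaction for no effect and wells lacking NADH for full effect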
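System: Diaphorase enzyme from Clostridium kluyveri | Amount: Enzyme working solution with 0.14 U/mL diaphorase | Benchmarks: No-NADH positive control and DMSO neutral control | Signal: Fluorescence of resorufin formed from resazurin, Ex 544/Em 590 nm | Schedule: 16-min room-temperature incubation before reading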
CTSL1 counter: counter-screen for PFM18AAP inhibitors: inhibitors of F. hepatica cathepsin L1; recombinant F. hepatica cathepsin L1, Z-Leu-Arg-MCA fluorescence; inhibition, % at 5.96 µM; 0.49% of 300,000 active; AID 1906;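 active = inhibition above the mean of all tested compounds plus 3 SD, set per screening campaign, cut at about 17% in these data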;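 also: 0% = plate median of test compound wells and 100% = 1 µM Z-Phe-Ala-diazomethylketone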
HKDC1 inh: blocks human hexokinase HKDC1 activity. recombinant HKDC1, G6PDH/diaphorase resazurin coupled fluorescence. inhibition, % at 20 µM. 0.16% of 340,000 active;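 active = inhibition above about 35% when tested at 20 µM, limit read from the data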;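 also: plate controls were DMSO wells with enzyme for no effect and DMSO wells lacking enzyme for full effect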
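Test system: HK5 enzyme. Quantity: 5 µg/mL HK5 final. Reagent: glucose and ATP substrates. Schedule: 90 min reaction incubation at room temperature, dark. Technique: resazurin-to-resorufin fluorescence via G6PDH and diaphorase coupling, 525/613 nm. Control set: DMSO wells with and without enzyme mix.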
Diaphorase act: diaphorase activation or chemical reduction counter-screen | Diaphorase/resazurin coupled assay, resorufin fluorescence, 16 min; hits give high values; 1 = vehicle wells, 0 = NADH-free wells | activation factor at 20 µM | 0.005% of 190,000 active;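 active = diaphorase activity raised at least twofold by the compound at 20 µM; inactive = activation factor below 2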
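Assay system: bacterial diaphorase enzyme (C. kluyveri) / Input: enzyme 0.07 U/mL final / Medium: 50 mM HEPES pH 7.4 with 4.542 mM MgCl2, 0.005% Tween 20 / Doses: single compound dose of 20 µM, 1% DMSO final / Incubation: 16 min enzyme reaction, ambient temperature / Signal: fluorescence, excitation 544 nm and emission 590 nm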
An asterisk follows results filed as active. The list is not random: actives were taken first. Their share in the collection is about 1.4%.

COc1ccccc1N=Cc1nc(-c2ccccc2)oc1OC(C)=O was read as ATG4B inhibitor 2.8, Diaphorase inh 13.9, CTSL1 counter 17.2*, HKDC1 inh 6.2 and Diaphorase act 0.9.
Cc1ccccc1N=Cc1cccc(O)c1O was read as ATG4B inhibitor 19.9, Diaphorase inh 82.7*, CTSL1 counter 2.2, HKDC1 inh -1.7 and Diaphorase act 0.2.
Screening CC(C)CC(NC(=O)OC(C)(C)C)C(=O)NCc1ccccc1 (stereo not given) returned ATG4B inhibitor -1.3, Diaphorase inh 5.9, CTSL1 counter 7.2, HKDC1 inh -2.3 and Diaphorase act 0.9.
Screening O=C1C(Nc2cccc(O)c2)=C(N2CCCCC2)C(=O)c2ccccc21 returned ATG4B inhibitor 2.3, Diaphorase inh 10.0, CTSL1 counter 86.3*, HKDC1 inh 18.4 and Diaphorase act 0.9.
For Oc1cccc(/C=N/N=C/c2cccc(O)c2O)c1O the results were ATG4B inhibitor -10.1, CTSL1 counter 0.3 and HKDC1 inh 4.8.
Screening Cc1c(C(=O)N2CCOCC2)sc(NC(=O)c2ccc([N+](=O)[O-])cc2)c1C#N returned ATG4B inhibitor 0.0, CTSL1 counter -0.1 and HKDC1 inh -5.3.
`c1coc(C2=Nc3cccc4cccc(c34)N2)c1` gave ATG4B inhibitor -10.4, Diaphorase inh 60.1*, CTSL1 counter -2.6, HKDC1 inh 17.6 and Diaphorase act 0.4.
For CC(C)CN=Cc1c(O)c([N+](=O)[O-])cc2oc3c(c12)CCCC3 the results were ATG4B inhibitor 21.6, Diaphorase inh 56.2*, CTSL1 counter 1.9, HKDC1 inh 9.1 and Diaphorase act 0.4.
COc1cccc(-c2nc(NCc3ccco3)c3ccccc3n2)c1O was read as ATG4B inhibitor -11.0, Diaphorase inh 0.8, CTSL1 counter -2.8, HKDC1 inh -2.6 and Diaphorase act 1.
COc1cccc(CNC(=O)CCCn2c(=S)[nH]c3cc4c(cc3c2=O)OCO4)c1 was read as ATG4B inhibitor 9.2, CTSL1 counter 7.5 and HKDC1 inh -2.3.
`CCOc1ccccc1NC(=O)COC(=O)C12CC3CC(CC(O)(C3)C1)C2` gave ATG4B inhibitor 6.5 and HKDC1 inh -4.6.
`Cc1cccc2sc(N(CCN3CCOCC3)C(=O)CCS(=O)(=O)c3ccccc3)nc12` gave ATG4B inhibitor -24.9, CTSL1 counter 16.7* and HKDC1 inh -1.8.
For COc1ccc2nc(-n3c(O)c(C4=c5ccccc5=NC4=O)[nH]c3=S)sc2c1 the results were ATG4B inhibitor 22.0, Diaphorase inh 52.0*, CTSL1 counter 1.7, HKDC1 inh 25.9 and Diaphorase act 0.5.
CC1=NN(C(=S)Nc2ccccc2)C(c2ccccc2)C1 (stereo not given) was read as ATG4B inhibitor -9.3, Diaphorase inh 14.6, CTSL1 counter -3.4, HKDC1 inh -7.5 and Diaphorase act 0.9.
Screening COc1ccc(N2CCN(C(=O)c3cc(=O)c4cc(C)ccc4o3)CC2)cc1 returned ATG4B inhibitor -7.5, CTSL1 counter 1.1 and HKDC1 inh 1.2.
O=C(Nc1ccccc1NC(=O)c1csnn1)c1csnn1 was read as ATG4B inhibitor -5.0, Diaphorase inh -5.6, CTSL1 counter 28.1*, HKDC1 inh 1.1 and Diaphorase act 1.1.
Screening CCc1nc(SCc2ccc(Cl)cc2)n[nH]1 returned ATG4B inhibitor -0.8, Diaphorase inh 64.5*, CTSL1 counter -3.2, HKDC1 inh 5.0 and Diaphorase act 0.4.
CC[C@]12c3[nH]c4cc(CCC(=O)N(C)C)ccc4c3CCN1C(=O)[C@@H](CC(=O)NCC13CC4CC(CC(C4)C1)C3)C[C@@H]2C(=O)N1CCN(C(=O)c2ccco2)CC1 was read as ATG4B inhibitor -19.6 and HKDC1 inh 2.4.
For Cc1ccc2c(c1)c1c3n2CCN(C(=O)CCl)C3CCC1 (stereo not given) the results were ATG4B inhibitor 8.2, CTSL1 counter 39.4* and HKDC1 inh 27.7.
Cc1cccc(CS(=O)(=O)c2nnc([C@H](Cc3ccccc3)NC(=O)OC(C)(C)C)o2)c1 was read as ATG4B inhibitor -0.8, Diaphorase inh 24.8, CTSL1 counter 31.1*, HKDC1 inh -3.1 and Diaphorase act 0.8.
For O=C1CCC(C(=O)N2CCCCO2)CN1Cc1cccc(F)c1 (stereo not given) the results were ATG4B inhibitor -7.2, CTSL1 counter -1.3 and HKDC1 inh -7.6.
For O=C(/C=C/c1ccc(O)cc1)c1ccccc1 the results were ATG4B inhibitor 25.2, CTSL1 counter -8.6 and HKDC1 inh 2.8.
